Measured values: ChEMBL document CHEMBL3526049 (Drug Metab Dispos, 2012)

Key:
[1] = AUC (infinity) in wild-type Sprague-Dawley rat at 1 mg/kg, iv by LC-MS/MS analysis; type: ADME, organism-based; set-up: time infinity, dose 1 mg/kg, route intravenous; settings: plasma
[2] = Oral bioavailability in wild-type Sprague-Dawley rat at 10 mg/kg by LC-MS/MS analysis; type: ADME, organism-based; settings: in vivo
Procedure, shortened: (§1)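 Male Sprague-Dawley rats (knockout or wild type matched for age and weight), femoral artery and vein cannulated, at least 2 days recovery. Crossover design: IV bolus 1 mg/kg on day 0 (saline with 0.2 M equivalents HCl), oral gavage 10 mg/kg on day 3 (water with 0.2 M equivalents HCl). Arterial plasma sampled to 24 h (Mdr1a oral arm to 4 h). Analysed by LC-MS/MS and noncompartmental analysis.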

[3] = Half life in wild-type Sprague-Dawley rat at 1 mg/kg, iv by LC-MS/MS analysis; type: ADME, organism-based; set-up: dose 1 mg/kg, route intravenous; settings: in vivo; procedure, shortened: as §1
[4] = Half life in MDR1A knockout Sprague-Dawley rat at 1 mg/kg, iv by LC-MS/MS analysis; type: ADME, organism-based; set-up: dose 1 mg/kg, route intravenous; settings: in vivo; procedure, shortened: as §1
[5] = Oral bioavailability in MRP2 knockout Sprague-Dawley rat at 10 mg/kg by LC-MS/MS analysis; type: ADME, organism-based; settings: in vivo; procedure, shortened: as §1
in vivo [6] = settings: Sprague-Dawley, rat, plasma, po, 10 mg/kg
Rattus norvegicus [7] = assay: Toxicity in MDR1A knockout Sprague-Dawley rat assessed as shallow breathing at 10 mg/kg, po after 1 to 2 hrs; type: organism-based; set-up: dose 10 mg/kg, route oral; settings: in vivo
Procedure, shortened: (§2)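 Independent veterinary staff recorded clinical central signs. After oral dosing, animals were observed 1–2 h post-dose and again at 4 h, when sampling stopped and the animals were discontinued.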

Rattus norvegicus [8] = assay: Toxicity in MDR1A knockout Sprague-Dawley rat assessed as lethargic behavior at 1 mg/kg, iv; type: organism-based; set-up: dose 1 mg/kg, route intravenous; settings: in vivo
in vivo [9] = settings: Sprague-Dawley, rat, plasma, po, 10 mg/kg; remark: listed apart in the source
[10] = Tmax in wild-type Sprague-Dawley rat at 10 mg/kg, po by LC-MS/MS analysis; type: ADME, organism-based; set-up: dose 10 mg/kg, route oral; settings: in vivo; procedure, shortened: as §1
[11] = Oral bioavailability in MDR1A knockout Sprague-Dawley rat at 10 mg/kg by LC-MS/MS analysis; type: ADME, organism-based; settings: in vivo; procedure, shortened: as §1
[12] = Half life in BCRP knockout Sprague-Dawley rat at 10 mg/kg, po by LC-MS/MS analysis; type: ADME, organism-based; set-up: dose 10 mg/kg, route oral; settings: in vivo; procedure, shortened: as §1
Rattus norvegicus [13] = assay: Toxicity in MDR1A knockout Sprague-Dawley rat assessed as eye protrusion at 10 mg/kg, po after 1 to 2 hrs; type: organism-based; set-up: dose 10 mg/kg, route oral; settings: in vivo; procedure, shortened: as §2
[14] = Cmax in MRP2 knockout Sprague-Dawley rat at 10 mg/kg, po by LC-MS/MS analysis; type: ADME, organism-based; set-up: dose 10 mg/kg, route oral; settings: in vivo; procedure, shortened: as §1
[15] = Half life in MRP2 knockout Sprague-Dawley rat at 1 mg/kg, iv by LC-MS/MS analysis; type: ADME, organism-based; set-up: dose 1 mg/kg, route intravenous; settings: in vivo
Procedure, shortened: as §1, with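 “HCl).” for “HCl). Arterial plasma sampled to 24 h (Mdr1a oral arm to 4 h).”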

in vivo [16] = settings: Sprague-Dawley, rat, po, 10 mg/kg
Rattus norvegicus [17] = assay: Toxicity in MDR1A knockout Sprague-Dawley rat assessed as hypoactive behavior at 10 mg/kg, po after 1 to 2 hrs; type: organism-based; set-up: dose 10 mg/kg, route oral; settings: in vivo; procedure, shortened: as §2
[18] = Half life in MRP2 knockout Sprague-Dawley rat at 10 mg/kg, po by LC-MS/MS analysis; type: ADME, organism-based; set-up: dose 10 mg/kg, route oral; settings: in vivo; procedure, shortened: as §1
[19] = AUC (infinity) in MDR1A knockout Sprague-Dawley rat at 1 mg/kg, iv by LC-MS/MS analysis; type: ADME, organism-based; set-up: time infinity, dose 1 mg/kg, route intravenous; settings: plasma
Rattus norvegicus [20] = assay: Toxicity in MDR1A knockout Sprague-Dawley rat assessed as lacrimation at 10 mg/kg, po after 1 to 2 hrs; type: organism-based; set-up: dose 10 mg/kg, route oral; settings: in vivo; procedure, shortened: as §2
Rattus norvegicus [21] = assay: Toxicity in MDR1A knockout Sprague-Dawley rat assessed as stupor at 10 mg/kg, po after 4 hrs; type: organism-based; set-up: dose 10 mg/kg, route oral; settings: in vivo; procedure, shortened: as §2
[22] = Tmax in MRP2 knockout Sprague-Dawley rat at 10 mg/kg, po by LC-MS/MS analysis; type: ADME, organism-based; set-up: dose 10 mg/kg, route oral; settings: in vivo; procedure, shortened: as §1
[23] = Tmax in MDR1A knockout Sprague-Dawley rat at 10 mg/kg, po by LC-MS/MS analysis; type: ADME, organism-based; set-up: dose 10 mg/kg, route oral; settings: in vivo; procedure, shortened: as §1
[24] = Volume of distribution at steady state in MRP2 knockout Sprague-Dawley rat at 1 mg/kg, iv by LC-MS/MS analysis; type: ADME, organism-based; set-up: dose 1 mg/kg, route intravenous; settings: in vivo, read-out: Vdss; procedure, shortened: as §1
[25] = Cmax in wild-type Sprague-Dawley rat at 10 mg/kg, po by LC-MS/MS analysis; type: ADME, organism-based; set-up: dose 10 mg/kg, route oral; settings: in vivo; procedure, shortened: as §1
[26] = Volume of distribution at steady state in BCRP knockout Sprague-Dawley rat at 1 mg/kg, iv by LC-MS/MS analysis; type: ADME, organism-based; set-up: dose 1 mg/kg, route intravenous; settings: in vivo, read-out: Vdss; procedure, shortened: as §1
Rattus norvegicus [27] = assay: Toxicity in MDR1A knockout Sprague-Dawley rat assessed as mortality at 10 mg/kg, po after 4 hrs; type: organism-based; set-up: dose 10 mg/kg, route oral; settings: in vivo; procedure, shortened: as §2
in vivo [28] = settings: Sprague-Dawley, rat, po, 10 mg/kg; remark: listed apart in the source
[29] = Oral bioavailability in BCRP knockout Sprague-Dawley rat at 10 mg/kg by LC-MS/MS analysis; type: ADME, organism-based; settings: in vivo; procedure, shortened: as §1
[30] = Cmax in MDR1A knockout Sprague-Dawley rat at 10 mg/kg, po by LC-MS/MS analysis; type: ADME, organism-based; set-up: dose 10 mg/kg, route oral; settings: in vivo; procedure, shortened: as §1
in vivo [31] = settings: Sprague-Dawley, rat, plasma, po, 10 mg/kg; remark: listed apart in the source
[32] = Half life in BCRP knockout Sprague-Dawley rat at 1 mg/kg, iv by LC-MS/MS analysis; type: ADME, organism-based; set-up: dose 1 mg/kg, route intravenous; settings: in vivo; procedure, shortened: as §1
[33] = AUC (infinity) in BCRP knockout Sprague-Dawley rat at 1 mg/kg, iv by LC-MS/MS analysis; type: ADME, organism-based; set-up: time infinity, dose 1 mg/kg, route intravenous; settings: plasma
[34] = Cmax in BCRP knockout Sprague-Dawley rat at 10 mg/kg, po by LC-MS/MS analysis; type: ADME, organism-based; set-up: dose 10 mg/kg, route oral; settings: in vivo; procedure, shortened: as §1
[35] = Volume of distribution at steady state in MDR1A knockout Sprague-Dawley rat at 1 mg/kg, iv by LC-MS/MS analysis; type: ADME, organism-based; set-up: dose 1 mg/kg, route intravenous; settings: in vivo, read-out: Vdss; procedure, shortened: as §1
[36] = Tmax in BCRP knockout Sprague-Dawley rat at 10 mg/kg, po by LC-MS/MS analysis; type: ADME, organism-based; set-up: dose 10 mg/kg, route oral; settings: in vivo; procedure, shortened: as §1
[37] = Volume of distribution at steady state in wild-type Sprague-Dawley rat at 1 mg/kg, iv by LC-MS/MS analysis; type: ADME, organism-based; set-up: dose 1 mg/kg, route intravenous; settings: in vivo, read-out: Vdss; procedure, shortened: as §1
[38] = Half life in wild-type Sprague-Dawley rat at 10 mg/kg, po by LC-MS/MS analysis; type: ADME, organism-based; set-up: dose 10 mg/kg, route oral; settings: in vivo; procedure, shortened: as §1
[39] = AUC (infinity) in MRP2 knockout Sprague-Dawley rat at 1 mg/kg, iv by LC-MS/MS analysis; type: ADME, organism-based, Plasma; set-up: time infinity, dose 1 mg/kg, route intravenous; settings: Sprague-Dawley, plasma

CN(C)C(=O)C(CCN1CCC(O)(c2ccc(Cl)cc2)CC1)(c1ccccc1)c1ccccc1 [LOPERAMIDE]
AUC(0-inf) [1]: 131 ng·h/mL
bioavailability [2]: 16%
half-life [3]: 1 h
half-life [4]: 1.5 h
bioavailability [5]: 60%
AUC(0-inf) (in vivo [6]): 806 ng·h/mL
Activity (Rattus norvegicus [7]): Toxic
Activity (Rattus norvegicus [8]): Toxic
AUC(0-inf) (in vivo [9]): 1020 ng·h/mL
Tmax [10]: 0.3 h
bioavailability [11]: 34%
half-life [12]: 15 h
Activity (Rattus norvegicus [13]): Toxic
Cmax [14]: 60 ng/mL
half-life [15]: 1.1 h
AUC(0-t) at 4 h (in vivo [16]): 651 ng·h/mL
Activity (Rattus norvegicus [17]): Toxic
half-life [18]: 13 h
AUC(0-inf) [19]: 243 ng·h/mL
Activity (Rattus norvegicus [20]): Toxic
Activity (Rattus norvegicus [21]): Toxic
Tmax [22]: 0.4 h
Tmax [23]: 0.8 h
Vd [24]: 21.2 L/kg
Cmax [25]: 90 ng/mL
Vd [26]: 11.5 L/kg
Activity (Rattus norvegicus [27]): Toxic
AUC(0-t) at 4 h (in vivo [28]): 184 ng·h/mL
bioavailability [29]: 40%
Cmax [30]: 226 ng/mL
AUC(0-inf) (in vivo [31]): 980 ng·h/mL
half-life [32]: 1.5 h
AUC(0-inf) [33]: 161 ng·h/mL
Cmax [34]: 69 ng/mL
Vd [35]: 7.9 L/kg
Tmax [36]: 0.7 h
Vd [37]: 9 L/kg
half-life [38]: 13 h
AUC(0-inf) [39]: 122 ng·h/mL
